Experimental findings from PubChem BioAssay are described below.

The other results are listed elsewhere or left out. A number with no mark means an inactive call. Calls of active or inactive are those of the source.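 How the source made its calls, unless noted: active means mean of duplicate thallium-flux fluorescence ratios in parental host cells more than 5 SD below the buffer control mean (cut at about 0.38 in these data); inactive means the rest.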

Chain of Potassium voltage-gated channel subfamily KQT member 1 (Homo sapiens) (P51787 whole entry, looked up): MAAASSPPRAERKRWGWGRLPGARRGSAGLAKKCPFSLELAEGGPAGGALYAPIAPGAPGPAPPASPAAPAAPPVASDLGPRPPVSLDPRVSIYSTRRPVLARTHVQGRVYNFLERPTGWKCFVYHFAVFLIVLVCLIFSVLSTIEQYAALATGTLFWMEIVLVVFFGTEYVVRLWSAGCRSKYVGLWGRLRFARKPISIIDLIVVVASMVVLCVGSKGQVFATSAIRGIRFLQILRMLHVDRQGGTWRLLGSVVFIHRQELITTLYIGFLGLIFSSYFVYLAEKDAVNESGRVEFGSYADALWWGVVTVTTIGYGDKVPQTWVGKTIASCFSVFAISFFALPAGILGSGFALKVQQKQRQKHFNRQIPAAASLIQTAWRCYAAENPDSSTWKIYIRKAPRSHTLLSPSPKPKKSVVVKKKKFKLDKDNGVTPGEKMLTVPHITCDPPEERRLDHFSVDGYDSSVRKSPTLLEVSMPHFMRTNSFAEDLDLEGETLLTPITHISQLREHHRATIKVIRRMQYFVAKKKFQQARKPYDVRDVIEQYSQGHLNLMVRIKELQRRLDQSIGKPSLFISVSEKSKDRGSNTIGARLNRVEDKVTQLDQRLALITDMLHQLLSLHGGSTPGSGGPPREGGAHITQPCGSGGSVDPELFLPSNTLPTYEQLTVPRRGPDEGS

The first test deals with Potassium voltage-gated channel subfamily KQT member 1 (Homo sapiens) (UniProt P51787). Nature of the test: KCNQ1 potassium channel inhibitors, confirmation, cell-based, Tl flux, duplicate (AID 588353;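 active means primary screen active, with duplicate mean exceeding buffer control mean plus 3 SD of buffer wells, cut at about 28% in these data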;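 further: 0% = buffer control ratio and 100% = XE991 inhibitor control ratio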). The settings on record: KCNQ1 cell line, FluxOR thallium flux fluorescence, at 10 µM, stronger effect = higher value. A digest of the protocol:
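Material: stable KCNQ1-expressing CHO cell line. Incubation: compound exposure 20 min at room temperature. Replication: duplicates, mean used. Control set: buffer and XE991. Evaluation: percent inhibition relative to buffer and XE991. Reagent: Tl2SO4 plus K2SO4 stimulus, each 12.5 mM in 5x stock. Measured by: thallium-sensitive FluxOR dye fluorescence.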
In the case of `Cc1cccc(-c2nc3ccc(C(=O)NCCN4CCN(C)CC4)cc3nc2-c2cccc(C)c2)c1`, the inhibition was 63% (active). Still for that read-out and setting: the value for `COc1ccc(C(=O)NC2CCCc3c2cnn3-c2cccc(C)c2C)c(OC)n1` (stereo not drawn) was 132% (active); that for `O=C(NCCc1ccccc1)c1ccc2c(c1)N(Cc1ccccc1)CCS2` was 71.5% (active).

In the case of `O=C(Nc1ccc2ccccc2c1)Nc1ccc2snnc2c1`, the inhibition is 41.5% (active). In the case of `Cc1ccccc1C(=O)OC1OC(=O)C(Cl)=C1Nc1ccccc1` (stereo not drawn), the inhibition was 79% (active). Still for that read-out and setting: the value for `Cn1nc(-c2ccc(Cl)cc2)c2cc(C(=O)NCc3ccco3)sc21` was 70.5% (active); that for `COc1ccc(S(=O)(=O)/N=C2\C=C(NS(=O)(=O)c3ccccc3)C(=O)c3ccccc32)cc1` was 31.5% (active). With `O=C(Nc1ccc(Cl)cc1)Nc1ccc(Oc2cccnc2)nc1`, the inhibition was 56% (active). Still for that read-out and setting: for `CCc1cc(C(c2ccccc2OC)N2CCOCC2)c(NC(=O)c2ccccc2)s1` (stereo not drawn) the value was 102% (active); for `Cc1ccc(-c2noc(CC(c3ccccc3)c3ccccc3)n2)cc1`, 65.5% (active).

Regarding `Cc1ccccc1OCC(=O)Nc1ccc(N2CCN(C(=O)C(C)C)CC2)c(Cl)c1`, the inhibition was 57.5% (active).

Consider `CC(C)OC(=O)C(C#N)c1nc2ccccc2nc1N1CCN(Cc2ccccc2)CC1` (stereo not drawn), for which the inhibition is 148% (active). Still for that read-out and setting: the value for `Cc1cccc(-n2cc(CN3CCN(C(=O)c4ncn[nH]4)CC3)c(-c3cccc(F)c3)n2)c1` was 45.5% (active); that for `COc1cc(NC(=O)c2ccccc2NS(=O)(=O)c2ccc(Cl)s2)cc(OC)c1` was 102% (active).

Take `O=C(Nc1ccc(F)cc1)c1cccnc1N1CCOCC1`: the inhibition is 44% (active). With `CS(=O)(=O)N(CC(=O)Nc1ccc(Cl)c(Cl)c1)C1CCCCC1`, the inhibition was 56.5% (active).

`O=C(Nc1nnc(S(=O)(=O)N2CCCCCC2)s1)c1cccc(Br)c1`: the inhibition was 57% (active). On the same count and under the same terms, the value for `CNC(=O)c1ccsc1NC(=O)c1ccc(S(=O)(=O)N2CCc3ccccc32)cc1` was 97% (active); that for `Fc1ccc2[nH]c3c(N4CCSCC4)ncnc3c2c1` was 162% (active); that for `O=C(NC(=S)Nc1ccccc1C(=O)O)c1ccc(-c2ccc(Br)cc2)o1` was 56% (active). Still for that read-out and setting: the value for `c1ccc2c(c1)C(=NC1CCCCC1)NC2=NC1CCCCC1` was 48% (active); that for `O=C(NCC(F)(F)F)Nc1nnc(C(F)(F)F)s1` was 26% (active). `CCOC(=O)c1ccc(NC(=O)Cn2cnc3cc(C)c(C)cc32)cc1`: the inhibition was 60% (active). Same read-out and setting: for `CC(C(=O)NCC1CCCCC1)N(C)Cc1cccc(Cl)c1` (stereo not drawn) the value was 62% (active); for `Cc1oc2c(F)c(F)c(F)c(F)c2c1S(=O)(=O)Nc1cccc(C(F)(F)F)c1`, 0% [the number is a placeholder, only the call stands]. Same read-out and setting: the value for `CCCC(=O)N1CCN(c2nnc(-c3ccc(C)cc3)c3ccccc23)CC1` was 0% [the number is a placeholder, only the call stands]; that for `S=C(Nc1cccc(Cl)c1)Nc1ccc2c(c1)OCCO2` was 81% (active); that for `CC(=O)N1CCCc2cc(S(=O)(=O)N3CCCC(C(=O)N4CCN(c5cccc(Cl)c5)CC4)C3)ccc21` (stereo not drawn) was 126% (active).

For `CCOC(=O)c1c(NC(=O)C(C)Sc2c[nH]c3ccccc23)sc2c1CCC2` (stereo not drawn), the inhibition is 124% (active).

As to `COC(=O)c1cc(NC(=O)c2cc(C(C)(C)C)nn2Cc2cccc(C)c2)ccc1N1CCOCC1`, the inhibition was 77% (active).

With `CCCN1Cc2cccc(C(=O)NCc3ccccc3)c2C1=O`, the inhibition is 83% (active). On the same count and under the same terms, for `CSc1nccc(NC(=O)c2ccc(C(C)(C)C)cc2)n1` the value was 153% (active). On to `COc1ccc(-c2cc(C(F)(F)F)nc(S(C)(=O)=O)n2)cc1OC`, for which the inhibition was 27% (active). On the same count and under the same terms, the value for `Cc1nnc(SC(C(=O)Nc2cc(Cl)cc(Cl)c2)c2ccccc2)[nH]c1=O` (stereo not drawn) was 43% (active). On the same count and under the same terms, the value for `FC(F)Oc1ccc(NC(=S)NCc2ccco2)cc1Cl` was 56.5% (active); that for `Cc1cccc(NC(=S)Nc2ccc(Cl)c(Cl)c2)c1` was 49% (active).

`Cc1c(C(=O)OC(C)C)sc(NC(=O)c2cccnc2)c1C#N`: the inhibition is 74% (active). Still for that read-out and setting: the value for `COc1cccc(-c2cnc(OC(C)(C)C)nc2OC(C)(C)C)c1` was 75% (active).

Test system in the next test: not listed separately
Nature of the test: thallium flux effects in parental CHO cells, counter-screen for KCNQ1 inhibitor project, cell-based, Tl flux (AID 588366).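 Further: ratio is peak minus minimum fluorescence divided by baseline fluorescence; actives read low.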 Conditions: parental CHO-K1, FluxOR thallium flux fluorescence ratio; at 10 µM; stronger effect = lower value; zero means no signal rise above baseline. An outline of the steps: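 material = parental CHO-K1 cells lacking KCNQ1 channel expression | schedule = FluxOR dye loading 90 min, compound exposure 20 min, room temperature | technique = kinetic Tl+ flux fluorescence with FluxOR dye | controls = assay buffer-only wells as negative controls | replicates = each compound tested in duplicate wells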
Regarding `Cc1cccc(-c2nc3ccc(C(=O)NCCN4CCN(C)CC4)cc3nc2-c2cccc(C)c2)c1`, the fluorescence ratio (Tl flux) is 0.34 (active). For `COc1ccc(C(=O)NC2CCCc3c2cnn3-c2cccc(C)c2C)c(OC)n1` (stereo not drawn), the fluorescence ratio (Tl flux) was 0.296 (active). On the same count and under the same terms, for `O=C(NCCc1ccccc1)c1ccc2c(c1)N(Cc1ccccc1)CCS2` the value was 0.426; for `O=C(Nc1ccc2ccccc2c1)Nc1ccc2snnc2c1`, 0.539; for `Cc1ccccc1C(=O)OC1OC(=O)C(Cl)=C1Nc1ccccc1` (stereo not drawn), 0.434. The same measure, in the same setting: the value for `Cc1nn(C)cc1N1C(=O)c2cccc3c(N)ccc(c23)C1=O` was 0.006 (active); that for `Cn1nc(-c2ccc(Cl)cc2)c2cc(C(=O)NCc3ccco3)sc21` was 0.454.

For `COc1ccc(S(=O)(=O)/N=C2\C=C(NS(=O)(=O)c3ccccc3)C(=O)c3ccccc32)cc1`, the fluorescence ratio (Tl flux) was 0.44. For the compound `O=C(Nc1ccc(Cl)cc1)Nc1ccc(Oc2cccnc2)nc1`, the fluorescence ratio (Tl flux) was 0.487. With `CCc1cc(C(c2ccccc2OC)N2CCOCC2)c(NC(=O)c2ccccc2)s1` (stereo not drawn), the fluorescence ratio (Tl flux) is 0.335 (active). On the same count and under the same terms, for `Cc1ccc(-c2noc(CC(c3ccccc3)c3ccccc3)n2)cc1` the value was 0.45. For `Cc1ccccc1OCC(=O)Nc1ccc(N2CCN(C(=O)C(C)C)CC2)c(Cl)c1`, the fluorescence ratio (Tl flux) was 0.503. The same measure, in the same setting: the value for `CC(C)OC(=O)C(C#N)c1nc2ccccc2nc1N1CCN(Cc2ccccc2)CC1` (stereo not drawn) was 0.382; that for `Cc1cccc(-n2cc(CN3CCN(C(=O)c4ncn[nH]4)CC3)c(-c3cccc(F)c3)n2)c1` was 0.435. With `COc1cc(NC(=O)c2ccccc2NS(=O)(=O)c2ccc(Cl)s2)cc(OC)c1`, the fluorescence ratio (Tl flux) is 0.419.

`O=C(Nc1ccc(F)cc1)c1cccnc1N1CCOCC1`: the fluorescence ratio (Tl flux) was 0.517. Still for that read-out and setting: for `CS(=O)(=O)N(CC(=O)Nc1ccc(Cl)c(Cl)c1)C1CCCCC1` the value was 0.476; for `O=C(Nc1nnc(S(=O)(=O)N2CCCCCC2)s1)c1cccc(Br)c1`, 0.485; for `CNC(=O)c1ccsc1NC(=O)c1ccc(S(=O)(=O)N2CCc3ccccc32)cc1`, 0.446.

As for `Fc1ccc2[nH]c3c(N4CCSCC4)ncnc3c2c1`, the fluorescence ratio (Tl flux) is 0.362 (active). Consider `O=C(NC(=S)Nc1ccccc1C(=O)O)c1ccc(-c2ccc(Br)cc2)o1`, for which the fluorescence ratio (Tl flux) was 0.46.

As for `c1ccc2c(c1)C(=NC1CCCCC1)NC2=NC1CCCCC1`, the fluorescence ratio (Tl flux) is 0.526.

Consider `O=C(NCC(F)(F)F)Nc1nnc(C(F)(F)F)s1`, for which the fluorescence ratio (Tl flux) is 0.557. On to `CCOC(=O)c1ccc(NC(=O)Cn2cnc3cc(C)c(C)cc32)cc1`, for which the fluorescence ratio (Tl flux) is 0.481. In the case of `CC(C(=O)NCC1CCCCC1)N(C)Cc1cccc(Cl)c1` (stereo not drawn), the fluorescence ratio (Tl flux) is 0.435. In the case of `Cc1oc2c(F)c(F)c(F)c(F)c2c1S(=O)(=O)Nc1cccc(C(F)(F)F)c1`, the fluorescence ratio (Tl flux) is 0.531.

Consider `CCCC(=O)N1CCN(c2nnc(-c3ccc(C)cc3)c3ccccc23)CC1`, for which the fluorescence ratio (Tl flux) was 0.507. On the same count and under the same terms, the value for `S=C(Nc1cccc(Cl)c1)Nc1ccc2c(c1)OCCO2` was 0.444; that for `CC(=O)N1CCCc2cc(S(=O)(=O)N3CCCC(C(=O)N4CCN(c5cccc(Cl)c5)CC4)C3)ccc21` (stereo not drawn) was 0.436. For `CCOC(=O)c1c(NC(=O)C(C)Sc2c[nH]c3ccccc23)sc2c1CCC2` (stereo not drawn), the fluorescence ratio (Tl flux) was 0.415. The same measure, in the same setting: for `COC(=O)c1cc(NC(=O)c2cc(C(C)(C)C)nn2Cc2cccc(C)c2)ccc1N1CCOCC1` the value was 0.333 (active). Turning to `CCCN1Cc2cccc(C(=O)NCc3ccccc3)c2C1=O`, the fluorescence ratio (Tl flux) is 0.478.

As for `Oc1ccc2ccc3cccc[n+]3c2c1`, the fluorescence ratio (Tl flux) was 0.012 (active). As to `CSc1nccc(NC(=O)c2ccc(C(C)(C)C)cc2)n1`, the fluorescence ratio (Tl flux) is 0.366 (active).

As to `COc1ccc(-c2cc(C(F)(F)F)nc(S(C)(=O)=O)n2)cc1OC`, the fluorescence ratio (Tl flux) was 0.445.

As to `Cc1nnc(SC(C(=O)Nc2cc(Cl)cc(Cl)c2)c2ccccc2)[nH]c1=O` (stereo not drawn), the fluorescence ratio (Tl flux) is 0.471.

Turning to `FC(F)Oc1ccc(NC(=S)NCc2ccco2)cc1Cl`, the fluorescence ratio (Tl flux) was 0.494. `Cc1cccc(NC(=S)Nc2ccc(Cl)c(Cl)c2)c1`: the fluorescence ratio (Tl flux) was 0.565. Turning to `Cc1c(C(=O)OC(C)C)sc(NC(=O)c2cccnc2)c1C#N`, the fluorescence ratio (Tl flux) is 0.489. The same measure, in the same setting: for `COc1cccc(-c2cnc(OC(C)(C)C)nc2OC(C)(C)C)c1` the value was 0.462.
